Measured values reported in ChEMBL document CHEMBL4382241, “Synthesis and evaluation of third generation vitamin D3 analogues as inhibitors of Hedgehog signaling” (Eur J Med Chem, 2019).
Converted amounts (≈) assume the structure as drawn. The source made the active and inactive calls. The calls are words filed in the database; no cut-off is given here.

Experiments:
[1] = Inhibition of Hedgehog signaling pathway in mouse C3H10T1/2 cells assessed as reduction in oxysterol-induced Gli1 mRNA expression after 24 hrs by q-PCR analysis; assay type: cell-based; conditions: C3H 10T1/2, 24 h
[2] = target: T1, Vitamin D3 receptor (Mus musculus) (UniProt P48281); test: Activation of VDR in mouse C3H10T1/2 cells assessed as change in Cyp24A1 mRNA expression at 5 uM after 24 hrs by q-PCR analysis relative to control; assay type: cell-based
T1 sequence (whole entry): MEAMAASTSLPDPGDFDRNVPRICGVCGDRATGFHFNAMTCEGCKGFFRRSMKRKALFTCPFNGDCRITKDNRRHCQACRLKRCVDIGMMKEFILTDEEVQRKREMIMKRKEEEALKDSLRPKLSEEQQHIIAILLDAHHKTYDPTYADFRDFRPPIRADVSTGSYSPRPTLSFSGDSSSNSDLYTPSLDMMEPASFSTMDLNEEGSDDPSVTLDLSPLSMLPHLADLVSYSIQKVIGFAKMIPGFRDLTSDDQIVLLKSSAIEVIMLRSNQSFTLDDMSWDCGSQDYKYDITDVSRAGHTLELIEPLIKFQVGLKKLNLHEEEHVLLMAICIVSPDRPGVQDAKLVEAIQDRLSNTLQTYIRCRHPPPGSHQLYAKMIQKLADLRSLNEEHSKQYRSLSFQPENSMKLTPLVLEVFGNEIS

[3] = Inhibition of Hedgehog signaling pathway in mouse ASZ001 cells assessed as reduction in […] Gli1 mRNA expression after 48 hrs by q-PCR analysis; assay type: cell-based; conditions: ASZ001, 48 h
[4] = target: T1, Vitamin D3 receptor (Mus musculus); test: Activation of VDR in mouse ASZ001 cells assessed as change in Cyp24A1 mRNA expression at 5 uM after 48 hrs by q-PCR analysis relative to control; assay type: cell-based
Vitamin D3 receptor = target: T2, Vitamin D3 receptor (Mus musculus, UniProt P48281); test: Activation of VDR in mouse ASZ001 cells assessed as change in Cyp24A1 mRNA expression after 48 hrs by q-PCR analysis; assay type: cell-based
T2 sequence (P48281 whole entry): T1 sequence (whole entry)
Summary of the method: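 In ASZ001 cells, full dose-response Cyp24A1 mRNA measurement by qPCR was done relative to DMSO control (1.0). EC50 values are mean ± SEM of at least two separate experiments performed in triplicate.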

Medulloblastoma cell = test: Antiproliferative activity against medulloblastoma cells derived from conditional patched knockout mouse after 48 hrs by [3H]-thymidine incorporation assay; assay type: functional
Summary of the method: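 Primary tumour cells from Math1-Cre;Ptc fl/fl medulloblastoma were isolated and cultured in vitro, then incubated with analogue for 48 h in a proliferation assay. GI50 is mean ± SEM of at least two separate experiments performed in triplicate.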

[5] = Kinetic solubility of the compound in pH 4 phosphate buffered saline; assay type: physicochemical; conditions: read-out: Kinetic_solubility
Summary of the method: (§1)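 Kinetic solubility was run in PBS at pH 4.0 and at pH 7.4 under a standard contract protocol. Compound concentration was measured by LC-MS/MS.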

[6] = Kinetic solubility of the compound in pH 7.4 phosphate buffered saline; assay type: physicochemical; conditions: read-out: Kinetic_solubility; summary of the method: as §1
Mus musculus [7] = organism: Mus musculus; test: Inhibition of Hedgehog signaling pathway in VDR-deficient mouse C3H10T1/2 cells assessed as reduction in oxysterol-induced Gli1 mRNA expression at 5 uM after 24 hrs by q-PCR analysis
Mus musculus [8] = organism: Mus musculus; test: Inhibition of Hedgehog signaling pathway in Sufu-deficient mouse C3H10T1/2 cells assessed as reduction in oxysterol-induced Gli1 mRNA expression at 5 uM after 24 hrs by q-PCR analysis
Mus musculus [9] = organism: Mus musculus; test: Inhibition of Hedgehog signaling pathway in VDR-deficient mouse C3H10T1/2 cells assessed as change in CYP24A1 mRNA expression at 5 uM after 24 hrs by q-PCR analysis; design: scale not given: the % may be the effect or the level left
Mus musculus [10] = organism: Mus musculus; test: Inhibition of Hedgehog signaling pathway in Sufu-deficient mouse C3H10T1/2 cells assessed as change in CYP24A1 mRNA expression at 5 uM after 24 hrs by q-PCR analysis; design: scale not given: the % may be the effect or the level left
[11] = Inhibition of Hedgehog signaling pathway in Sufu-deficient mouse C3H10T1/2 cells assessed as reduction in oxysterol-induced Gli1 mRNA expression after 24 hrs by q-PCR analysis; conditions: C3H 10T1/2, 24 h
[12] = Inhibition of Hedgehog signaling pathway in VDR-deficient mouse C3H10T1/2 cells assessed as reduction in oxysterol-induced Gli1 mRNA expression after 24 hrs by q-PCR analysis; conditions: C3H 10T1/2, 24 h
Mus musculus [13] = organism: Mus musculus; test: Inhibition of Hedgehog signaling pathway in mouse C3H10T1/2 cells assessed as residual oxysterol-induced Gli1 mRNA expression at 5 uM after 24 hrs by q-PCR analysis relative to oxysterol alone
[14] = Half life in human liver microsomes at 1 uM by LC-MS/MS analysis
[15] = Clearance in human liver microsomes assessed per mg protein at 1 uM by LC-MS/MS analysis
[16] = target: T1, Vitamin D3 receptor (Mus musculus); test: Activation of VDR in mouse ASZ001 cells assessed as change in Cyp24A1 mRNA expression at 2.5 uM after 48 hrs by q-PCR analysis relative to control; assay type: cell-based

Row | SMILES | IC50 [1] | Activity [2] | IC50 [3] | Activity [4] | EC50 (Vitamin D3 receptor) | GI50 (Medulloblastoma cell) | solubility kinetic [5] | solubility kinetic [6] | % Gli1 activity (Mus musculus [13]) | half-life at 1 µM ([14]; liver microsomes) | CLH [15] | also measured
1 | C[C@H](CCCC(C)(C)O)[C@H]1CC[C@H]2[C@@H](Nc3ccc(O)cc3)CCC[C@]12C | 890 to 900 nM | 15000% | 200 nM | > 30000% | 600 nM | 2200 nM | 2.4 µg/mL (≈ 6.42 µM) | 0.0042 µg/mL (≈ 0.0112 µM) | 11% | – | – | inhibition (Mus musculus [7]): inactive; Hedgehog inhibition activity call (active/not active) (Mus musculus [8]): inactive; Activity (Mus musculus [9]): 140%; Activity (Mus musculus [10]): 51%; IC50 [11]: 2900 nM; IC50 [12]: 4900 nM
2 | CC(C)CCC[C@@H](C)[C@H]1CC[C@H]2[C@@H](OC(=O)c3cccc(O)c3)CCC[C@]12C | – | – | – | – | – | > 10000 nM | 0.16 µg/mL (≈ 0.414 µM) | 0.67 µg/mL (≈ 1.73 µM) | – | > 231 min | < 3 | –
3 | COC(C)(C)CCC[C@@H](C)[C@H]1CC[C@H]2[C@@H](Nc3cccc(O)c3)CCC[C@]12C | 2300 nM | 89% | 600 nM | 11000% | 700 nM | – | 0.017 µg/mL (≈ 0.0439 µM) | 0.014 µg/mL (≈ 0.0361 µM) | 3.3% | > 231 min | < 3 | –
4 | CC(C)CCC[C@@H](C)[C@H]1CC[C@H]2[C@@H](Nc3ccc4c(c3)OCO4)CCC[C@]12C | – | 6.1% | – | – | – | – | – | – | 110% | – | – | –
5 | COC(C)(C)CCC[C@@H](C)[C@H]1CC[C@H]2[C@@H](OC(=O)c3cccc(O)c3)CCC[C@]12C | 1600 nM | 14% | 1000 nM | 14% | > 10000 nM | – | 0.0027 µg/mL (≈ 0.00648 µM) | 0.0023 µg/mL (≈ 0.00552 µM) | 0.7% | – | 15 | half-life at 1 µM ([14]; microsomes): 49 min
6 | CC(C)CCC[C@@H](C)[C@H]1CC[C@H]2[C@@H](NC(=O)c3cccc(O)c3)CCC[C@]12C | – | – | – | – | – | – | 0.27 µg/mL (≈ 0.7 µM) | 0.68 µg/mL (≈ 1.76 µM) | – | > 231 min | < 3 | –
7 | CC(C)CCC[C@@H](C)[C@H]1CC[C@H]2[C@H](Nc3ccc(O)cc3)CCC[C@]12C | – | – | – | – | – | 2100 nM | 0.00075 µg/mL (≈ 0.0021 µM) | 0.00026 µg/mL (≈ 0.000727 µM) | – | > 231 min | < 3 | –
8 | CC(C)CCC[C@@H](C)[C@H]1CC[C@H]2[C@@H](Nc3ccc(O)cc3)CCC[C@]12C | 400 nM | 45% | – | – | – | – | 0.00062 µg/mL (≈ 0.00173 µM) | 0.0026 µg/mL (≈ 0.00727 µM) | – | 57 min | 12 | inhibition (Mus musculus [7]): inactive; Hedgehog inhibition activity call (active/not active) (Mus musculus [8]): inactive; Activity (Mus musculus [9]): 8.1%; Activity (Mus musculus [10]): 1.2%; IC50 [11]: 3100 nM; IC50 [12]: 3900 nM
9 | C[C@H](CCCC(C)(C)O)[C@H]1CC[C@H]2[C@H](CNc3ccc(O)cc3)CCC[C@]12C | 400 nM | 6.1% | 500 nM | 140% | 1300 nM | – | – | – | 5.6% | – | – | –
10 | C[C@H](CCCC(C)(C)O)[C@H]1CC[C@H]2[C@H](CNc3cccc(O)c3)CCC[C@]12C | 1700 nM | 34% | 1300 nM | 8.4% | > 10000 nM | 1600 nM | – | – | 4.1% | – | – | –
11 | C[C@H](CCCC(C)(C)O)[C@H]1CC[C@H]2[C@@H](Nc3cccc(O)c3)CCC[C@]12C | 1300 nM | > 30000% | 100 nM | > 30000% | 100 nM | 5300 nM | – | – | 5.9% | – | – | –
12 | COc1cccc(N[C@H]2CCC[C@]3(C)[C@@H]([C@H](C)CCCC(C)C)CC[C@@H]23)c1 | – | 1.9% | – | – | – | – | – | – | 110% | – | – | –
13 | CC(C)CCC[C@@H](C)[C@H]1CC[C@H]2[C@@H](Nc3ccccc3)CCC[C@]12C | – | 1.2% | – | – | – | – | – | – | 98% | – | – | –
14 | C[C@H](CCCC(C)(C)O)[C@H]1CC[C@H]2[C@@H](OC(=O)c3cccc(O)c3)CCC[C@]12C | 1600 nM | 27000% | 400 nM | > 30000% | 400 nM | > 10000 nM | 0.048 µg/mL (≈ 0.119 µM) | 0.031 µg/mL (≈ 0.077 µM) | 2.9% | 47 min | 15 | –
15 | CC(C)CCC[C@@H](C)[C@H]1CC[C@H]2[C@H](CNc3cccc(O)c3)CCC[C@]12C | 3800 nM | 13% | 1200 nM | – | – | – | – | – | 13% | – | – | Activity [16]: 7.8%
16 | C=C1CC[C@H](O)C/C1=C/C=C1\CCC[C@]2(C)[C@@H]([C@H](C)CCCC(C)C)CC[C@@H]12 [CHOLECALCIFEROL] | – | – | – | – | 900 nM | 5800 nM | – | – | – | – | – | inhibition (Mus musculus [7]): inactive; inhibition (Mus musculus [8]): inactive; Activity (Mus musculus [9]): 5.5%; Activity (Mus musculus [10]): 2.9%; IC50 [11]: > 10000 nM; IC50 [12]: 4500 nM
17 | CC(C)CCC[C@@H](C)[C@H]1CC[C@H]2[C@@H](NCc3ccc(O)cc3)CCC[C@]12C | 3100 nM | 24% | 300 nM | 1.1% | – | – | – | – | 4.6% | – | – | –
18 | COC(C)(C)CCC[C@@H](C)[C@H]1CC[C@H]2[C@H](CNc3cccc(O)c3)CCC[C@]12C | 1100 nM | 27% | 700 nM | 2400% | 600 nM | – | 0.06 µg/mL (≈ 0.149 µM) | 0.12 µg/mL (≈ 0.299 µM) | 3.7% | 43 min | 16 | –
19 | COc1ccc(N[C@H]2CCC[C@]3(C)[C@@H]([C@H](C)CCCC(C)C)CC[C@@H]23)cc1 | – | 2.4% | – | – | – | – | – | – | 73% | – | – | –
